In the library only some 1.4% were active in any assay of this set; here they are far more common.
SUMO Mot1 rescue = SUMOylation pathway inhibition by Mot1-301 growth rescue; S. cerevisiae Mot1-301 growth rescue, ATP luminescence, 38.5C; percent above DMSO median, 100 means doubled; growth rescue, % at 18.8 µM; 1% of 320,000 active; AID 2716;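 active means every valid replicate shows activation above 250% relative to neutral control wells; inactive means the rest, any valid replicate at or below 250%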;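 further: OY570 slx delta 5 strain wells were the positive control but not used for scaling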
HIF act = HIF pathway transcriptional activation; U2OS HRE-luciferase reporter, luminescence; normalized: DMSO 0%, desferrioxamine 100%; activation, % at 7.5 µM (by protocol); 0.32% of 300,000 active;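 active means mean activation of at least 10% of the iron chelator positive control signal, with at least half of replicates also reaching 10%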
T cell HTS = T cell immune modulation candidate. 2C CD8+ T cell-vesicle binding, flow cytometry; stronger effect = lower value. response (vesicle binding), % at 7 µM. 0.068% of 330,000 active. AID 2052;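 active means response, share of CD8 T cells binding vesicles, and their 90th percentile fluorescence all below set limits, cut at about 80% in these data, passing the limit was not always enough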;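 further: values below 100% mean blocked vesicle binding to the CD8+ T cells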
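Read-out – percent CD8+ FL2 mean versus row control · System – murine 2C transgenic CD8+ T lymphocytes · Times – 1.5 h cell–vesicle binding at 37 °C, then 20 min icy labelling · Control set – naked vesicles low, QL9 vesicles with vehicle high · Detection – cytometric PE anti-B7-1 and Alexa647 anti-CD8 signals after 1% paraformaldehyde fixation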
JMJD2C inh = inhibitors of human GASC-1 (JMJD2C) demethylase; GST-JMJD2C(1-420) H3K9me3 demethylation, DELFIA europium; Q9H3R0; 0.069% of 330,000 active; AID 2099; inhibition, % at 2.35 µM;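 active means more than half of a compound's replicate wells show inhibition beyond 50%, single wells judged on their own value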;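 further: signal counts dimethyl H3K9 product captured on neutravidin plate; 0% = median of DMSO wells and 100% = 0.3 times that DMSO median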
Target sequence (Q9H3R0 1-420 limits assumed): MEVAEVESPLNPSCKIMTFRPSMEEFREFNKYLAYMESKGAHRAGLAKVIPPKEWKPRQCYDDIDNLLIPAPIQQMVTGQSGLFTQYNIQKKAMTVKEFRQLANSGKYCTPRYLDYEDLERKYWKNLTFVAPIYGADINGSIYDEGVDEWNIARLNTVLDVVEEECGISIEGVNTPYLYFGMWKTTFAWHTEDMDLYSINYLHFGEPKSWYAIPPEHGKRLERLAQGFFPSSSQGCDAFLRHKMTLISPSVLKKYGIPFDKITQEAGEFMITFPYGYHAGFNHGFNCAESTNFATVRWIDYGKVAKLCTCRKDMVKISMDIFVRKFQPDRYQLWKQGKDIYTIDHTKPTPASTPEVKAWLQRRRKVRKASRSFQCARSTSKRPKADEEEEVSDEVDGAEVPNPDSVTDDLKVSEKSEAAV
Yeast Mot1 SUMO = SUMO pathway inhibitors in yeast Mot1-301 growth; shares compounds with SUMO Mot1 rescue; S. cerevisiae Mot1-301 galactose growth, ATP luminescence, 24 h; -100 = growth of slx-deleted rescue strain; growth activity, percent, % at 42 µM; 2,300 tested, under 10 active; AID 493004;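 active means Signal drops as the depositor expects, and the fitted half-maximal dose is no more than ten times the top valid tested dose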;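 further: more negative values mean stronger growth rescue toward the control strain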
* marks the source's active call; other numbers are inactive results; i = inactive; ? = inconclusive; · = not tested or not shown; + = active, no number.

SMILES | SUMO Mot1 rescue | HIF act | T cell HTS | JMJD2C inh | Yeast Mot1 SUMO
O=S(=O)(c1ccc(SCc2ccc(Cl)cc2)nc1)N1CCCC1 | 23.9 | · | 229.2 | -0.7 | ·
COc1ccccc1-n1nnnc1SCC(=O)Nc1ccc(C)c(N)c1 | 455.5* | -10.0 | 191.5 | 7.5 | 0.3
OCC[C@H]1C[C@@H](O)[C@H](O)[C@]2(OCc3ccccc32)O1 | 5.7 | · | i | 4.1 | ·
CCOc1ccccc1N(CC(=O)Nc1ccccc1C(=O)N1CCCC1)S(C)(=O)=O | 586.3* | -0.4 | 245.4 | 11.0 | 0.7
NC(=O)C1CCN(c2nc(-c3ccccc3-c3ccccc3)cs2)CC1 | 0.9 | · | 310.1 | 2.4 | ·
Cc1cc(C)c(-c2c(O)c3cccnc3n(C)c2=O)c(C)c1 | 15.8 | -0.6 | 210.9 | -10.9 | ·
Cc1ccc(-c2nnc(-c3ccccc3)c(-c3ccccc3)n2)cc1 | 4.2 | 0.5 | 268.4 | -6.1 | ·
CN(C(=O)c1ccncc1)c1nnc(-c2cnccn2)s1 | 365.2* | 0.3 | 119.9 | 5.7 | 0.4
CC1(C)C2CC[C@]3(C)C(CC=C4[C@@H]5C[C@@](C)(CO)[C@@H](O)C[C@]56C[C@@H](OC6=O)[C@]43C)[C@@]2(C)CC[C@@H]1O (some centres undefined) | 368.9* | -0.4 | 334.4 | 7.7 | 0.2
Cc1ccc(NC(=O)CN2C(=O)c3ccccc3S2(=O)=O)cc1C | -1.0 | 1.2 | 169.0 | -28.2 | ·
COC(=O)N/N=C/c1ccc(-c2cccc(Cl)c2)o1 | 456.5 | 1.1 | 321.1 | 8.3 | ·
COc1ccc(OC)c(Cc2nnc(CCC(=O)NCc3ccsc3)o2)c1 | + | 1.4 | i | 6.5 | 0.1
O=C(Nc1ccc(F)cc1)c1ccc(CSc2ccccc2)o1 | + | 0.5 | 302.7 | 13.2 | -0.5
CC(=O)/C(=N\Nc1cccc(Cl)c1)Sc1cccc2cccnc12 | -14.1 | 0.0 | 293.4 | -6.2 | ·
Cc1ccc(-c2cc(C(=O)NCC3CCCO3)no2)cc1 (centres undefined) | 10.5 | 0.7 | 551.9 | ? | ·
O=C(Cn1ncc2c([nH]c3ccccc32)c1=O)NCC1CCN(Cc2ccccc2F)CC1 | 0.2 | 0.0 | 399.5 | 9.2 | ·
Oc1ccc(Br)cc1/C=N/n1c(COc2ccccc2)n[nH]c1=S | 679.4* | -1.3 | 168.9 | 6.4 | -0.3
COC(=O)NNC(=O)COc1cc(C)ccc1C | -1.2 | -0.2 | 293.5 | -2.2 | ·
O=C(CCCC(=O)N(CC(=O)NC1CCCC1)c1cccc(F)c1)Nc1ccccn1 | 361.7* | -0.9 | 386.3 | 3.6 | 1.1
CN(C)c1ccc2nc3ccc(=[N+](C)C)cc-3sc2c1 | 556.5* | -1.0 | 151.6 | -3.9 | -1.8
Cc1ccccc1N1CCN(C2CCCN(C(=O)c3noc4c3CCCC4)C2)CC1 (centres undefined) | 7.3 | -0.4 | 124.3 | -1.1 | ·
CC12CCC(=O)N1C(C(=O)Nc1nc(-c3ccccc3)cs1)CS2 (centres undefined) | 215.4 | 2.1 | 312.9 | 6.3 | ·
OCCC1CN(Cc2cccn2-c2cccnc2)CCN1Cc1ccc(F)cc1 (centres undefined) | 357.7* | -0.1 | 130.2 | 4.9 | ·

Compound activity as filed in PubChem.
